Reference: ChEMBL document CHEMBL3997782, “Methoxylated 2'-hydroxychalcones as antiparasitic hit compounds” (Eur J Med Chem, 2017)

Key:
Leishmania infantum [1] = test: Anti-parasitic activity against Leishmania infantum amastigotes infected in human THP1 cells at 50 uM after 5 days by Giemsa staining based assay relative to control; type: functional, cell-based; conditions: THP-1, 120 h
Method in brief: (§1)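 Intracellular L. infantum amastigotes in host cells, imaged by high-content automated imaging. Host cell number, infected cells and parasites per infected cell were counted. Infection Ratio = infected cells / total cells.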

Leishmania infantum [2] = test: Anti-parasitic activity against Leishmania infantum amastigotes infected in human THP1 cells after 5 days by Giemsa staining based assay; type: functional, cell-based; conditions: THP-1, 120 h; method in brief: as §1
CYP2D6 = CYP2D6 (Homo sapiens, UniProt P10635); test: Inhibition of human CYP2D6 expressed in baculovirus-infected insect cells at 10 uM using Luciferin-ME EGE as substrate in presence of NADPH by P450-Glo luminescence assay relative to control; type: ADME; conditions: probe Luciferin-ME EGE
CYP2D6, sequence (P10635 whole entry): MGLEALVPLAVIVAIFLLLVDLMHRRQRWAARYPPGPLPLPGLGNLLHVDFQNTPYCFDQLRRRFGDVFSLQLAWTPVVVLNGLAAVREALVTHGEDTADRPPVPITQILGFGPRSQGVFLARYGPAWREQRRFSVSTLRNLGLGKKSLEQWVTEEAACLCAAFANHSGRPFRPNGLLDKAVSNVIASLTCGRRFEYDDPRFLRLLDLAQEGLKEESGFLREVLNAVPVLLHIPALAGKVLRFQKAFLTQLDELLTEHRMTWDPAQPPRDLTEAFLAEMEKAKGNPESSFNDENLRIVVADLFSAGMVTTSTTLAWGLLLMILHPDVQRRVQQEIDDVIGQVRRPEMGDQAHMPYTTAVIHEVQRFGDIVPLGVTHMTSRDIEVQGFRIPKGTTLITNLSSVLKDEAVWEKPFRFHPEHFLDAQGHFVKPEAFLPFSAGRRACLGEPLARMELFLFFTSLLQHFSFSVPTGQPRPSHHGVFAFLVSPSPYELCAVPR
Method in brief: (§2)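 CYP enzymes as microsomal preparations from baculovirus-infected insect cells, run on the P450-Glo luminogenic substrate platform. A fall in light output indicates inhibition.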

Aurora kinase B = Aurora kinase B (Homo sapiens, UniProt Q96GD4); test: Inhibition of N-terminal-GST-tagged recombinant full length human Aurora B expressed in baculovirus infected Sf9 cells at 10 uM using native Swine Myelin Basic Protein as substrate measured after 60 mins by ADP-Glo assay relative to control; conditions: probe native Swine Myelin Basic Protein
Aurora kinase B, sequence (Q96GD4 whole entry): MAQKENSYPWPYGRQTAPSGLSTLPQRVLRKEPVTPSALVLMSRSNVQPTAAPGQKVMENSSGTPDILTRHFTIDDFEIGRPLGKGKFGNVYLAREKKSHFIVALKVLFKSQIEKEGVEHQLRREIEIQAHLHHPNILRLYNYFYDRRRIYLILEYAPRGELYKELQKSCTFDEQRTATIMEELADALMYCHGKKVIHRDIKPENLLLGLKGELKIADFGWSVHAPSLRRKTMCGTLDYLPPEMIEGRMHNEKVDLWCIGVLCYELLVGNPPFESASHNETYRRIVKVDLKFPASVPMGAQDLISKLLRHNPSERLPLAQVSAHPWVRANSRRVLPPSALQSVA
Method in brief: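 Aurora B kinase activity measured by ADP-Glo, which detects ADP formed through a coupled luciferase luminescence read-out.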

hERG (KCNH2) = hERG (KCNH2) (Homo sapiens, UniProt Q12809); test: Inhibition of human ERG at 10 uM by Tracer Red dye based fluorescence polarization assay relative to control; conditions: probe Tracer Red dye
hERG (KCNH2), sequence (Q12809 whole entry): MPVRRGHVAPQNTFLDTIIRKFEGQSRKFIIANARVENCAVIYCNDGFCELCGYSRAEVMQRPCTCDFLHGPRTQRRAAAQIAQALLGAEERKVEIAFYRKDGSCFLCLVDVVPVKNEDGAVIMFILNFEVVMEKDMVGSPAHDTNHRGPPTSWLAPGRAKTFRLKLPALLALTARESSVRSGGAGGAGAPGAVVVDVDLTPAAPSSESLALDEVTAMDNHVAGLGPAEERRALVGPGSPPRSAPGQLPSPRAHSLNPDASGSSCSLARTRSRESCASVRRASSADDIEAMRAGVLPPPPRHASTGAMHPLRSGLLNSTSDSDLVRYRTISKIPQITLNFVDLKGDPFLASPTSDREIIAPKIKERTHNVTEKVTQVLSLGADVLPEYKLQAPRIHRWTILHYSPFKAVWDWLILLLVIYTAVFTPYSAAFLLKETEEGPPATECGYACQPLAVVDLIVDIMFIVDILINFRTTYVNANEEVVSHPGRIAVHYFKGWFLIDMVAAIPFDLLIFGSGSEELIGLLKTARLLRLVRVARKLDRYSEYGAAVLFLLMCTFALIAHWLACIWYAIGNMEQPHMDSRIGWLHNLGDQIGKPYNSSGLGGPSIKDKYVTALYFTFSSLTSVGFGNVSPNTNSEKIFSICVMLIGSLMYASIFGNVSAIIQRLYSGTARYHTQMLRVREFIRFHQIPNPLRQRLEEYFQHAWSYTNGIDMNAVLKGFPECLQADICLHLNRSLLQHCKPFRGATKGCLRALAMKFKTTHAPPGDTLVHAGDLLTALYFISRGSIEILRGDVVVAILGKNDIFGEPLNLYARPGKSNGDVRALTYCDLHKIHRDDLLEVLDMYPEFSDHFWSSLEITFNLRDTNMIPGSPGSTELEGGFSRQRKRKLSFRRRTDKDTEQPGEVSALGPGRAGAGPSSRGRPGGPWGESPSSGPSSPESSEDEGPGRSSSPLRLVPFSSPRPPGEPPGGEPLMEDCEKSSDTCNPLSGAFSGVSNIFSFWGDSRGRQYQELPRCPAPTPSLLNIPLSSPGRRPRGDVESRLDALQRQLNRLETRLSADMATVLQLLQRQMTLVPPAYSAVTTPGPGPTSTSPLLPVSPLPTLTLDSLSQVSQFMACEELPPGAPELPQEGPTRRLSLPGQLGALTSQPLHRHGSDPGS

CYP3A4 = CYP3A4 (Homo sapiens, UniProt P08684); test: Inhibition of human CYP3A4 expressed in baculovirus-infected insect cells at 10 uM using Luciferin-PFBE as substrate in presence of NADPH by P450-Glo luminescence assay relative to control; type: ADME; conditions: probe Luciferin-PFBE
CYP3A4, sequence (P08684 whole entry): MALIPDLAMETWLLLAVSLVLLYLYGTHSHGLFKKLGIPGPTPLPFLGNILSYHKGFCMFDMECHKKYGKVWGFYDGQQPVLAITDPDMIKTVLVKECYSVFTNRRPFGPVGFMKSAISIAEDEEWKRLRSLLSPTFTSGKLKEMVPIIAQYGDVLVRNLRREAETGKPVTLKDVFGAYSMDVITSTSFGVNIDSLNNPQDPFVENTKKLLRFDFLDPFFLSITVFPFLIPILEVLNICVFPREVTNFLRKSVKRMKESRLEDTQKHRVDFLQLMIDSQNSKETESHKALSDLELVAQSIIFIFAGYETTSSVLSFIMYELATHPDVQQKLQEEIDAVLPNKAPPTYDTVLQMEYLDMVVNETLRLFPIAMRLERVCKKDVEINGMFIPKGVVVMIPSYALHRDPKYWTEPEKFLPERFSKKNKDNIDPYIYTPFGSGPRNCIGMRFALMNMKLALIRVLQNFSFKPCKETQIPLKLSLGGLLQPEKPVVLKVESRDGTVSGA

CYP2C19 = CYP2C19 (Homo sapiens, UniProt P33261); test: Inhibition of human CYP2C19 expressed in baculovirus-infected insect cells at 10 uM using Luciferin-H EGE as substrate in presence of NADPH by P450-Glo luminescence assay relative to control; type: ADME; conditions: probe Luciferin-H EGE; method in brief: as §2
CYP2C19, sequence (P33261 whole entry): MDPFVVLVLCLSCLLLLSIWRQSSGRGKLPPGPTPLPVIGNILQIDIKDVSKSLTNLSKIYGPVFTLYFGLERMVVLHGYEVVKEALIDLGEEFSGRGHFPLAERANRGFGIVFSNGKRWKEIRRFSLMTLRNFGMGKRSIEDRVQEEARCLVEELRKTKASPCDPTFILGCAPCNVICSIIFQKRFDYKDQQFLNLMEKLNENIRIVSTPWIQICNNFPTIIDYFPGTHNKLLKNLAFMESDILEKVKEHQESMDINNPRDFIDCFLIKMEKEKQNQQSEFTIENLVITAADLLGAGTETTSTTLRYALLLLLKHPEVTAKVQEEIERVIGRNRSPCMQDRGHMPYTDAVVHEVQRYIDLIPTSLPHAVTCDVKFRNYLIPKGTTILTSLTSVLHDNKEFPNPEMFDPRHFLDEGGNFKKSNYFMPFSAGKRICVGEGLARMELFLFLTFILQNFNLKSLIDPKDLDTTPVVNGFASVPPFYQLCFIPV

[3] = Cytotoxicity against human THP1 cells by MTT assay; type: cell-based; conditions: THP-1 cells
Method in brief: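 THP-1 cells differentiated to macrophages with PMA, viability read by colorimetric MTT. CC50 and NOAEL are the arithmetic mean of at least two independent determinations, each run in triplicate.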

[4] = Selectivity index, ratio of CC50 for human THP1 cells to EC50 for anti-parasitic activity against Leishmania infantum amastigotes infected in human THP1 cells; type: toxicity, cell-based; conditions: THP-1 cells, read-out: Ratio CC50/EC50
Method in brief: (§3)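 SI = CC50 in PMA-differentiated THP-1 macrophages (MTT) divided by the antiparasitic EC50.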

[5] = Cytotoxicity against human A549 cells assessed as cell growth at 10 uM by Cell titer-Glo assay relative to control; type: cell-based; conditions: read-out: Activity
Method in brief: (§4)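 A549 and WI-38 cells grown in DMEM with 10% v/v FCS, streptomycin 100 µg/ml and penicillin G 100 U/ml. Cell number read as cellular ATP by CellTiter-Glo luminescence. Growth 60–100% scored non-cytotoxic, 0–60% cytostatic, below 0 cytotoxic.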

CYP1A2 = target: T1, CYP1A2 (Homo sapiens, UniProt P05177); test: Inhibition of human CYP1A2 expressed in baculovirus-infected insect cells at 10 uM using Luciferin-1A2 as substrate in presence of NADPH by P450-Glo luminescence assay relative to control; type: ADME; conditions: probe Luciferin-1A2; method in brief: as §2
T1 sequence (P05177 whole entry): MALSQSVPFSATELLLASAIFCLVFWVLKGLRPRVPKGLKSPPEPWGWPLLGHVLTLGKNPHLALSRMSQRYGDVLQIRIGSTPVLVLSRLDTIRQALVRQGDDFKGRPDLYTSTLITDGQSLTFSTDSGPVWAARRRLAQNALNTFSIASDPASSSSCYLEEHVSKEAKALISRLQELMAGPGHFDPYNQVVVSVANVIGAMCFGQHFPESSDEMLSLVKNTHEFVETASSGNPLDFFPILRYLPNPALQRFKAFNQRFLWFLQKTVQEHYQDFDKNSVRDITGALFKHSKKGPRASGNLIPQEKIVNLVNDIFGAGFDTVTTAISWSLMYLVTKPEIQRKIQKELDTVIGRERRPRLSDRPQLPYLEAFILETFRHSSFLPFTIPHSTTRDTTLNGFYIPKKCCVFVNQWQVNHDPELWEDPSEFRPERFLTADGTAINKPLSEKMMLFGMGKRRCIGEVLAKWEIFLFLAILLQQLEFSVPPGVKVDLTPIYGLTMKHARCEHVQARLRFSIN

Trypanosoma cruzi [6] = test: Anti-parasitic activity against Trypanosoma cruzi Y promastigotes infected in HG39 cells at 10 uM by qPCR analysis relative to control; type: functional, cell-based; conditions: in the assay text read “trypomastigotes” for “promastigotes”
Method in brief: (§5)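 Confluent HG39 cells (3 x 10^6 per well) infected at a 1:1 ratio with blood-derived T. cruzi Y strain trypomastigotes. Growth inhibition was read as parasite gDNA by TaqMan probe-based quantitative real-time PCR.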

786-0 = test: Mitochondrial toxicity in human 786-O cells at 10 uM by mitotracker red chloromethyl-Xrosamine staining based-uptake method relative to control; type: cell-based; conditions: 786-0, 10 µM
Method in brief: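 786-O renal carcinoma cells kept in RPMI-1640 with 2 mM glutamine, 10% v/v FCS, streptomycin 100 µg/ml and penicillin G 100 U/ml. Mitochondrial toxicity monitored by MitoTracker Red CMXRos uptake with high-content imaging.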

Trypanosoma cruzi [7] = test: Anti-parasitic activity against Trypanosoma cruzi Y promastigotes infected in HG39 cells by qPCR analysis; type: functional, cell-based; conditions: in the assay text read “trypomastigotes” for “promastigotes”; method in brief: as §5
CYP2C9 = CYP2C9 (Homo sapiens, UniProt P11712); test: Inhibition of human CYP2C9 expressed in baculovirus-infected insect cells at 10 uM using Luciferin-H as substrate in presence of NADPH by P450-Glo luminescence assay relative to control; conditions: probe Luciferin-H
CYP2C9, sequence (P11712 whole entry): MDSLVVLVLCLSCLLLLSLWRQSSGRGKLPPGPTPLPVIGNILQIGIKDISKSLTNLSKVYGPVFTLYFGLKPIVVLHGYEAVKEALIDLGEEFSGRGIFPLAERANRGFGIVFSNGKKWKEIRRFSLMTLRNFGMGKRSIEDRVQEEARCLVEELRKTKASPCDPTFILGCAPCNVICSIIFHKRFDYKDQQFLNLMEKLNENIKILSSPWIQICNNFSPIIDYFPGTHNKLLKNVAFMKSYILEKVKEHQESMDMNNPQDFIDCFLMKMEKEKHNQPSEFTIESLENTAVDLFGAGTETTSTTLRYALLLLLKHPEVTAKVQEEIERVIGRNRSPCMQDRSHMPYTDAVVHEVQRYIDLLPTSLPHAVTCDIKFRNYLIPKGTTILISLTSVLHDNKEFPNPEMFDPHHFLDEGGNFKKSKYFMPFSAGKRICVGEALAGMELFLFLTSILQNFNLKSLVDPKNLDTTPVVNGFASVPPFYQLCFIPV

[8] = Cytotoxicity against human […] cells assessed as cell growth at 10 uM by Cell titer-Glo assay relative to control; type: cell-based; conditions: WI-38 cells, read-out: Activity; method in brief: as §4
[9] = Lipophilicity, log P of the compound; type: physicochemical; conditions: octanol/water
[10] = Selectivity index, ratio of CC50 for human THP1 cells to EC50 for anti-parasitic activity against bloodstream form of Trypanosoma brucei brucei Lister 427; type: toxicity; conditions: THP-1 cells, read-out: Ratio CC50/EC50; method in brief: as §3
[11] = system: Trypanosoma brucei brucei; test: Anti-parasitic activity against bloodstream form of Trypanosoma brucei brucei Lister 427 at 10 uM after 72 hrs by resazurin-based assay relative to control; type: functional; conditions: Lister 427, 72 h
Method in brief: (§6)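 Bloodstream-form T. brucei, modified resazurin-based viability assay. EC50 is the arithmetic mean of at least two independent determinations, each run in triplicate.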

[12] = system: Trypanosoma brucei brucei; test: Anti-parasitic activity against bloodstream form of Trypanosoma brucei brucei Lister 427 after 72 hrs by resazurin-based assay; type: functional; conditions: Lister 427, 72 h; method in brief: as §6
Trypanosoma brucei = test: Anti-parasitic activity against Trypanosoma brucei 427; type: functional
[13] = Cytotoxicity against human A549 cells assessed as cell growth by Cell titer-Glo assay; type: cell-based; method in brief: as §4
Cytochrome P450 1A2 = target: T2, Cytochrome P450 1A2 (Homo sapiens, UniProt P05177); test: Inhibition of human CYP1A2 expressed in baculovirus-infected insect cells using Luciferin-1A2 as substrate in presence of NADPH by P450-Glo luminescence assay; type: ADME; method in brief: as §2
T2 sequence (P05177 whole entry): T1 sequence (P05177 whole entry)

Cytochrome P450 2C19 = Cytochrome P450 2C19 (Homo sapiens, UniProt P33261); test: Inhibition of human CYP2C19 expressed in baculovirus-infected insect cells using Luciferin-H EGE as substrate in presence of NADPH by P450-Glo luminescence assay; type: ADME; method in brief: as §2
Cytochrome P450 2C19, sequence (P33261 whole entry): as the sequence (P33261 whole entry) above

Cytochrome P450 2D6 = Cytochrome P450 2D6 (Homo sapiens, UniProt P10635); test: Inhibition of human CYP2D6 expressed in baculovirus-infected insect cells using Luciferin-ME EGE as substrate in presence of NADPH by P450-Glo luminescence assay; type: ADME; method in brief: as §2
Cytochrome P450 2D6, sequence (P10635 whole entry): as the sequence (P10635 whole entry) above

EC50 (Leishmania infantum [2])	inhibition at 10 µM (CYP2D6)	inhibition at 1 h, 10 µM (Aurora kinase B)	inhibition at 10 µM (CYP3A4)	inhibition at 10 µM (CYP2C19)	inhibition at 10 µM (CYP1A2)	inhibition at 10 µM (CYP2C9)	logP [9]	EC50 [12]	SMILES	inhibition at 50 µM (Leishmania infantum [1])	inhibition at 10 µM (hERG (KCNH2))	CC50 [3]	selectivity ratio [4]	viability at 10 µM [5]	inhibition at 10 µM (Trypanosoma cruzi [6])	Activity (786-0)	viability at 10 µM [8]	selectivity ratio [10]	inhibition at 10 µM [11]	other results
42.4 µM	88.3%	-8.1%	-3.1%	84.6%	13.3%	60.9%	3.47	4.4 µM	COc1ccc(O)c(C(=O)/C=C/c2cc(OC)c(OC)c(OC)c2)c1	43%	9.5%	> 25 µM	> 1	108%	1%	-6.4%	73.9%	≥ 6	100%	
22.2 µM	-24.9%	-4.2%	18.7%	75.7%	-3.1%	27%	3.5	7.4 µM	COc1cc(O)c(C(=O)/C=C/c2cc(OC)c(OC)c(OC)c2)cc1OC	88%	7.1%	> 25 µM	> 2	115%	0%	10%	88.5%	≥ 3	91%	

The remaining lines, values behind:

SMILES	EC50 (Leishmania infantum [2])	inhibition at 10 µM (CYP2D6)	inhibition at 1 h, 10 µM (Aurora kinase B)	inhibition at 10 µM (CYP3A4)	inhibition at 10 µM (CYP2C19)	inhibition at 10 µM (CYP1A2)	inhibition at 10 µM (CYP2C9)	logP [9]	EC50 [12]	inhibition at 50 µM (Leishmania infantum [1])	inhibition at 10 µM (hERG (KCNH2))	CC50 [3]	selectivity ratio [4]	viability at 10 µM [5]	inhibition at 10 µM (Trypanosoma cruzi [6])	Activity (786-0)	viability at 10 µM [8]	selectivity ratio [10]	inhibition at 10 µM [11]	other results
COc1ccc(C(=O)/C=C/c2cc(OC)c(OC)c(OC)c2)c(O)c1	30.6 µM	65.1%	-23.6%	-10%	67.5%	1.2%	57.6%	3.49		71%	34.7%	> 100 µM	> 1.6	127%	60%	1.1%	78.1%			EC50 (Trypanosoma cruzi [7]): < 10 µM
COc1cc(O)c(C(=O)/C=C/c2ccccc2)c(OC)c1 [FLAVOKAWAIN B]								3.9												EC50 (Trypanosoma brucei): 6.2 µM
N=C(N)c1ccc(OCCCCCOc2ccc(C(=N)N)cc2)cc1 [PENTAMIDINE]									0.00155 µM											GI50 [13]: > 100 µM; IC50 (Cytochrome P450 1A2): > 100 µM; IC50 (Cytochrome P450 2C19): > 100 µM; IC50 (Cytochrome P450 2D6): 24.8 µM
